# Rows were chosen to be rich in hits. Some 1.1% of all compounds tested hit in one or more screens of this group.
# PMI activator = increases human mannose-6-phosphate isomerase activity; P34949; purified human PMI, coupled resazurin fluorescence, 20 min; stronger effect = higher value; 1 = vehicle control, 0 substrate-free wells; activation factor at 20 µM; hit rate 0.005% among 190,000; AID 1214;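 active means activation factor of 2 or more at 20 µM, relative to plate controls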
# Target sequence (P34949 whole entry, looked up): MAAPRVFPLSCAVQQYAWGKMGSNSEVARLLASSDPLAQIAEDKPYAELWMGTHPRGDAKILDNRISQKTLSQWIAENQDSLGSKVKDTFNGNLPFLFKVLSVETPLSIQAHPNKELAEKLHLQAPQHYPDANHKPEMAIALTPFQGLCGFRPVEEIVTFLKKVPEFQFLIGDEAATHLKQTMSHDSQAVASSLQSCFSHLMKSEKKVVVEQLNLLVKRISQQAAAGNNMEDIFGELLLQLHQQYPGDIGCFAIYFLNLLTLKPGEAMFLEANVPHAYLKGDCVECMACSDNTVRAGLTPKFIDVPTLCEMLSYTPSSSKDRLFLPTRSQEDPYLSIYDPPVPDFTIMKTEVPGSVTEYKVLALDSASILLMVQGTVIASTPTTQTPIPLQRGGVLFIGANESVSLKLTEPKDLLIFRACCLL
# G6PDH CS = counter-screen for G6PDH assay hits: L. mesenteroides G6PDH inhibition. Purified L. mesenteroides G6PDH, diaphorase/resazurin coupled fluorescence, 45 min. hit rate 0.12% among 200,000. inhibition, % at 5 µM; in the data active means inhibition above about 50%
# Diaphorase act = activates diaphorase or chemically reduces, flagging diaphorase assay artifacts | Diaphorase/resazurin coupled assay, resorufin fluorescence, 16 min; stronger effect = higher value; 1 = vehicle wells, 0 = NADH-free wells | hit rate 0.005% among 190,000 | activation factor at 20 µM | AID 1229;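 active means diaphorase activity raised at least twofold by the compound at 20 µM; inactive means activation factor below 2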
#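 Assay system: bacterial diaphorase enzyme (C. kluyveri) / Input: enzyme 0.07 U/mL final / Medium: 50 mM HEPES pH 7.4 with 4.542 mM MgCl2, 0.005% Tween 20 / Doses: single compound dose of 20 µM, 1% DMSO final / Incubation: 16 min enzyme reaction, ambient temperature / Signal: fluorescence, excitation 544 nm and emission 590 nm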
# DTT redox prof = compounds producing H2O2 with reducing agent – biochemical, NIH compound library profiling, artefact control for MLSCN library redox annotation, primary screen; hit rate 0.03% among 200,000; activation, % at 10 µM; AID 878; DTT-dependent redox cycling H2O2, phenol red/HRP absorbance; 100% = 100 µM peroxide control, 0% = buffer;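 active means activation of at least 50% relative to the plate's high and low controls in the primary single-dose screen; inactive means activation below 50%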;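 further: compound incubated with DTT at 0.8 mM final as the reducing agent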
# PMI act satM6P = increases human PMI activity with near-saturating mannose 6-phosphate | P34949 | coupled PMI enzyme assay, resazurin fluorescence, 20 min; stronger effect = higher value; 1 = untreated enzyme, 0 = substrate-free blank | activation factor at 20 µM | hit rate 0.34% among 190,000;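 active means activation factor of 2 or more at 20 µM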
#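 Test system: human phosphomannose isomerase with PGI, G6PDH, diaphorase coupling enzymes; amount: 15 ng/mL PMI; incubation: enzyme reaction with compound 20 min at room temperature; technique: resorufin fluorescence (Ex 544/Em 590 nm) from resazurin via diaphorase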
# Diaph inh CS = diaphorase inhibition or chemical oxidation counter-screen; hit rate 0.69% among 190,000; diaphorase resazurin-to-resorufin fluorescence, NADH, 16 min; bacterial (C. kluyveri) enzyme, not human; inhibition, % at 20 µM;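 active means primary screen inhibition at 20 µM above a set limit, cut at about 50% in these data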;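 further: plate controls were DMSO with full reaction for no effect and wells lacking NADH for full effect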
#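 material = Clostridium kluyveri diaphorase enzyme | amount = 0.14 U/mL diaphorase, enzyme working solution | schedule = incubation 16 min, room temperature | detection = fluorescence of resorufin formed from resazurin, Ex 544/Em 590 nm | benchmarks = positive control minus NADH, DMSO neutral control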
# * marks the source's active call; other numbers are inactive results; . = not tested or not shown.
SMILES,PMI activator,G6PDH CS,Diaphorase act,DTT redox prof,PMI act satM6P,Diaph inh CS
COc1cc2c(cc1OC)C(c1ccccc1)N(C(=O)CCl)CC2 (configuration not stated),1.1,7,0.9,1,1,10
CC(C)c1ccccc1NC(=O)COC(=O)c1c2c(nc3ccccc13)CCN(Cc1ccccc1)C2,1.5,-8,0.8,-1,2.1*,16
CC1=C(C#N)C(=O)NC(=O)/C1=C\c1ccc(-c2ccc(C)cc2[N+](=O)[O-])o1,0.9,14,0.4,-1,0.5,57*
NC(=S)N/N=C/c1cccc(O)c1O,0.4,66*,0.4,-1,0.6,60*
C/C(=N\Nc1cccc2cccnc12)c1ccc(C)cc1,1.6,4,0.8,-1,2.1*,15
Cc1ccc(NC(=O)c2sc3nc(CCl)[nH]c(=O)c3c2C)c(C)c1,1.1,6,1,-1,1,-2
CCCSC1=N/C(=C\C=C\c2ccco2)C(=O)S1,1.4,8,0.5,2,1.4,51*
Cc1ccc(S(=O)(=O)Nc2ccc(O)c3ncccc23)cc1,0.6,50*,0.4,-3,0.7,57*
c1ccc2c(-c3c[nH]c4ccccc34)c3ccccc3nc2c1,0.8,4,0.7,0,0.8,33
Oc1ccccc1/C=N/Nc1cccc2cccnc12,1.3,5,1,4,1.8,4
Cc1ccc(NC(=O)COC(=O)C2(c3ccc(Cl)cc3)CCCC2)cc1,0.9,9,0.8,0,0.9,19
Nc1nc2ncc(-c3ccsc3)c(N)n2n1,1.1,2,0.9,0,1.1,10
CCOCCCNC(=S)NCCCNc1nc2cc3c(cc2cc1C#N)OCO3,1.6,-42,1,2,2.2*,4
O=S(=O)(c1ccc2nc(-c3ccco3)c(-c3ccco3)nc2c1)N1CCOCC1,1.2,38,0.3,2,0.9,67*
CC(C)n1c(SCC(=O)N2c3ccccc3Sc3ccccc32)nc2c1c(=O)n(C)c(=O)n2C,1,6,0.2,0,0.9,76*
Cc1cc(=O)[nH]c(Nc2cccc(C(F)(F)F)c2)n1,1.1,5,1.1,0,1.1,-6
O=C(COC(=O)c1cccc(S(=O)(=O)N2CCc3ccccc3C2)c1)NCc1ccco1,1,0,0.8,-3,1.3,16
Cc1nn(C)c(C)c1C1Nc2ccccc2C(=O)N1O (configuration not stated),1.8,15,1.1,-3,2*,-7
CCOC(=O)N1CCC(NC(=O)c2cc(C(=O)Nc3ccc(S(=O)(=O)N4CCCCC4)cc3)ccc2CO)CC1,0.9,15,0.8,10,0.8,21
O=C(O)CC(NC(=O)CCC1CCCCC1)c1cc([N+](=O)[O-])ccc1Cl (configuration not stated),1.2,2,1,0,1,4
O=C(O)c1cc(Br)ccc1NN=C1CCCCC1,1.8,15,1,0,2.9*,2
Cc1ccc2c(c1)nnn2C1CCN(C(=O)NCc2ccccc2)CC1,1.1,11,1.2,-1,1.1,-17
CC(Sc1ccc2nnc(-c3ccc(F)cc3)n2n1)C(=O)O (configuration not stated),1.3,0,0.5,0,2.2*,47
O=C1NN(c2ccccc2)C(=O)/C1=C\c1ccc(-c2cc([N+](=O)[O-])ccc2O)o1,0.9,15,0.2,1,0.9,80*
COc1ccc(NC(=S)Nc2cccc3cnccc23)cc1,0.4,30,0.4,1,0.4,56*
SMILES,PMI activator,G6PDH CS,Diaphorase act,DTT redox prof,PMI act satM6P,Diaph inh CS
CCN(Cc1ccncc1)Cc1cn[nH]c1-c1cc(OC)c(OC)c(OC)c1,0.8,15,0.9,-1,0.8,13
N#C/C(C(N)=O)=c1/ccc2c(c1)N1C3=C(CCCC3)CC3CCCCC31N=2 (configuration not stated),0.7,11,0.1,4,0.7,91*
O=C(COc1ccccc1/C=C\c1nc(O)c([N+](=O)[O-])c(=O)[nH]1)Nc1ccccc1,1,10,0.3,-2,1,72*
Cc1cccc2cc3c(N)c(C(=O)N4CCOCC4)sc3nc12,1.3,15,0.9,2,2.1*,9
COc1ccccc1/C(O)=C(\C#N)c1nc2ccccc2[nH]1,1.2,8,0.9,-1,1,12
Cc1ccccc1-c1cc2c(nn1)-c1ccccc1C2=O,2*,53*,0.4,0,2.5*,65*
CCOC(=O)CC(=O)CSc1nc2c(sc(=S)n2-c2ccc(OCC)cc2)c(=O)[nH]1,1.1,-4,0.4,0,1.2,60*
COc1ccc(C(=O)N/C(=C\c2ccc3c(c2)OCO3)C(=O)NCCc2nc3ccccc3[nH]2)cc1,1,-6,0.9,-1,1,12
COc1ccc(-c2c(=O)n(OCc3ccccn3)c3ccccc3[n+]2[O-])cc1OC,1.1,3,0.8,1,0.7,20
CCOc1ccc(NC(=O)CC2Nc3ccccc3NC2=O)cc1 (configuration not stated),0.9,-1,0.9,-1,0.9,11
C#CCNC(=O)C1=C[C@@H](c2ccccc2)C[C@@H](OCc2ccc(CO)cc2)O1,0.9,8,0.4,-1,0.7,56*
O=C1C=C(Nc2ccc(Cl)cc2)CC(c2ccccc2)C1 (configuration not stated),0.9,-3,0.9,0,0.9,10
O=c1cc2[nH]c3ccccc3c(=O)n2nc1-c1ccccc1,0.4,7,0.3,0,0.6,66*
CC(C)C(c1nnnn1Cc1ccc(F)cc1)N1CCN(c2ccc(O)cc2)CC1 (configuration not stated),0.6,18,0.4,0,0.3,62*
O=C(N/N=C/c1ccc(O)c([N+](=O)[O-])c1)C1CC1(c1ccccc1)c1ccccc1 (configuration not stated),0.8,13,0.3,0,0.8,72*
COc1cc(C(=S)N2CCN(c3cccc(Cl)c3)CC2)ccc1O,0.4,20,0.8,0,0.7,23
CSc1ccc(/C=N/NC(=O)c2ccccc2Cl)cc1,0.9,0,0.4,0,1,58*
Cc1ccc(S(=O)(=O)N2CCOCC(=O)NCCOCCNC(=O)COCC2)cc1,1.1,-1,0.9,-2,1,8

# Bioassay records: PubChem, several laboratories
